Experimental findings from ChEMBL document CHEMBL1687874, “Anti-tubercular agents. Part 6: synthesis and antimycobacterial activity of novel arylsulfonamido conjugated oxazolidinones” (Eur J Med Chem, 2011) are described below.

≈ marks a conversion by molar mass, not a printed value.

In assay [1] the test system is Mycobacterium tuberculosis. Put plainly: Antimycobacterial activity against Mycobacterium tuberculosis H37Rv after 3 to 4 weeks by microplate alamar blue assay. It counts as functional. On the technique in general: Resazurin is reduced to fluorescent resorufin, in cell work by metabolically active cells.
Assay [2] in a line: Selectivity index, ratio of IC50 for human HFF cells to MIC for Mycobacterium tuberculosis H37Rv. The assay is classed as functional. The gist of the method:
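SI computed as IC50 on HFF cells (24 h MTT) divided by MIC against M. tuberculosis H37Rv (3–4 week microdilution, […]).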

Assay [3] relates to HFF. Briefly: Cytotoxicity against human HFF cells after 24 hrs by MTT assay. The assay is classed as cell-based. In a few lines: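 Human foreskin fibroblasts in DMEM with 10% FCS exposed to test material for 24 h at 37 °C in CO2 incubator. MTT then added, 3 h further at 37 °C. Formazan read at 565 nm; percent cytotoxicity relative to untreated cells, reported as IC50.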
In general terms: Formazan colour is commonly taken as a measure of viable cells.

What is called MIC is the least concentration at which growth counts as inhibited. Higher therefore signals a less susceptible organism. Take `CN1C(NC[C@H]2CN(c3ccc(N4CCN(C(=O)/C=C/c5ccc(-c6ccc(Cl)cc6)o5)CC4)c(F)c3)C(=O)O2)=NS(=O)(=O)c2ccccc21`: in assay [1], the MIC was above 6.25 µg/mL.
In assay [1], `O=C1O[C@@H](CNC2=NS(=O)(=O)c3ccccc3N2c2ccccc2)CN1c1ccc(N2CCOCC2)c(F)c1` returned an MIC above 6.25 µg/mL.
Consider `O=C1O[C@@H](CNC2=NS(=O)(=O)c3ccccc3N2c2ccccc2)CN1c1ccc(N2CCSCC2)c(F)c1`, for which the MIC in assay [1] is above 6.25 µg/mL.
In assay [1], `CN1C(NC[C@H]2CN(c3ccc(N4CCSCC4)c(F)c3)C(=O)O2)=NS(=O)(=O)c2ccccc21` had an MIC above 6.25 µg/mL.
The same measure, in the same setting: with `CN1C(NC[C@H]2CN(c3ccc(N4CCOCC4)c(F)c3)C(=O)O2)=NS(=O)(=O)c2ccccc21` the figure was above 6.25 µg/mL.
Compound `O=C1O[C@@H](CNS(=O)(=O)c2ccccc2)CN1c1ccc(N2CCOCC2)c(F)c1` displayed an MIC in assay [1] above 6.25 µg/mL.
`CC(=O)NC[C@H]1CN(c2ccc(N3CCOCC3)c(F)c2)C(=O)O1` [LINEZOLID]: the MIC in assay [1] was determined as 2 µg/mL (≈ 5.93 µM).
As a reminder, the IC50 is the concentration that inhibits the measured activity by half. For `O=C1O[C@@H](CNS(=O)(=O)c2ccc(F)cc2)CN1c1ccc(N2CCOCC2)c(F)c1`, the “Selectivity Index” value in assay [2] is reported as above 100. The compound further had an MIC in assay [1] of 1 µg/mL (≈ 2.21 µM). In assay [3], this compound displayed an IC50 above 100 µM.
In assay [1], `O=C1O[C@@H](CNS(=O)(=O)c2ccc(Cl)cc2)CN1c1ccc(N2CCOCC2)c(F)c1` came in with a minimum inhibitory concentration (MIC) above 6.25 µg/mL.
`CO[C@H]1/C=C/O[C@@]2(C)Oc3c(C)c(O)c4c(O)c(c(/C=N/N5CCN(C)CC5)c(O)c4c3C2=O)NC(=O)/C(C)=C\C=C\[C@H](C)[C@H](O)[C@@H](C)[C@@H](O)[C@@H](C)[C@H](OC(C)=O)[C@@H]1C` [RIFAMPIN] yielded a minimal inhibitory concentration (MIC) in assay [1] of 0.12 µg/mL (≈ 0.146 µM).
On the same count and under the same terms, for `CCN1C(NC[C@H]2CN(c3ccc(N4CCSCC4)c(F)c3)C(=O)O2)=NS(=O)(=O)c2ccccc21` the value was above 6.25 µg/mL.
As to `CC(=O)NC[C@H]1CN(c2ccc(N3CCN(C4=NS(=O)(=O)c5ccccc5N4C)CC3)c(F)c2)C(=O)O1`, in assay [2], the “Selectivity Index” value is above 100. Besides, in assay [1], the minimum inhibitory concentration (MIC) was 1 µg/mL (≈ 1.88 µM). This compound also displayed an IC50 in assay [3] above 100 µM.
In assay [1], `O=C(/C=C/c1ccc(-c2ccc(Cl)cc2)o1)N1CCN(c2ccc(N3C[C@H](CNC4=NS(=O)(=O)c5ccccc5N4c4ccccc4)OC3=O)cc2F)CC1` showed an MIC above 6.25 µg/mL.
Turning to `CCN1C(N2CCN(c3ccc(N4C[C@H](CNC(C)=O)OC4=O)cc3F)CC2)=NS(=O)(=O)c2ccccc21`, the “Selectivity Index” value in assay [2] is on record as above 50. In addition, the lowest concentration to inhibit growth in assay [1] (MIC) was 1 µg/mL (≈ 1.84 µM). Moreover, the concentration for half-maximal inhibition (IC50) in assay [3] is above 50 µM.
The compound `CCN1C(NC[C@H]2CN(c3ccc(N4CCOCC4)c(F)c3)C(=O)O2)=NS(=O)(=O)c2ccccc21` yielded an MIC in assay [1] above 6.25 µg/mL.
Turning to `CC(=O)NC[C@H]1CN(c2ccc(N3CCN(C4=NS(=O)(=O)c5ccccc5N4c4ccccc4)CC3)c(F)c2)C(=O)O1`, the “Selectivity Index” value in assay [2] is above 8. Also, the minimum inhibitory concentration (MIC) in assay [1] came out at 6.25 µg/mL (≈ 10.5 µM). The compound further gave an IC50 in assay [3] above 50 µM.
Consider `Cc1ccc(S(=O)(=O)NC[C@H]2CN(c3ccc(N4CCOCC4)c(F)c3)C(=O)O2)cc1`, for which, in assay [1], the minimal inhibitory concentration (MIC) is above 6.25 µg/mL.
In assay [1], `CCN1C(NC[C@H]2CN(c3ccc(N4CCN(C(=O)/C=C/c5ccc(-c6ccc(Cl)cc6)o5)CC4)c(F)c3)C(=O)O2)=NS(=O)(=O)c2ccccc21` displayed a minimal inhibitory concentration (MIC) above 6.25 µg/mL.
